According to ChEMBL document CHEMBL4219238, “Design, synthesis, molecular modelling and in vitro cytotoxicity analysis of novel carbamate derivatives as inhibitors of Monoacylglycerol lipase” (Bioorg Med Chem, 2018):
Activity calls are given as the source filed them. No cut-off for these calls is given here.

How the values were obtained:
Monoglyceride lipase [1] = molecular target: T1, Monoglyceride lipase (Mus musculus, UniProt O35678); experiment: Inhibition of MAGL in mouse B16-F10 cells using 7-HRA as substrate preincubated for 60 mins followed by substrate addition measured every 2.5 mins for 2 hrs by fluorescence assay; type: cell-based
T1 sequence (O35678 whole entry): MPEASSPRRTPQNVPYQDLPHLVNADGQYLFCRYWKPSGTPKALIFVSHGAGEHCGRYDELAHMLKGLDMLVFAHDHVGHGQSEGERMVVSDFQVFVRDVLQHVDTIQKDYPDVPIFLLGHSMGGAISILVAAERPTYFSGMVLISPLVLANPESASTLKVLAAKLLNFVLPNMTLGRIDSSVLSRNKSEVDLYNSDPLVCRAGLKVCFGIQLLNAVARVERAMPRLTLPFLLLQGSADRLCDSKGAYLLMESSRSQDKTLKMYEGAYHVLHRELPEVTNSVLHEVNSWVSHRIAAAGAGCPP

B16-F10 [2] = experiment: Antiproliferative activity against mouse B16F10 cells at 10 uM after 48 hrs by Cyto Tracker red dye based flow cytometry; type: functional, cell-based
Summary of the method: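 B16-F10 cells (Iscove's medium, 10% heat-inactivated FBS, 37 °C, 5% CO2) exposed to compound or DMSO for 48 h, stained with CytoTrack Red 628/643 and analysed by flow cytometry. Proliferation index (average number of cells that an initial cell became) expressed as fold change over DMSO control; n = 3; one-way ANOVA with Tukey post-test.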

Monoglyceride lipase [3] = molecular target: T1, Monoglyceride lipase; experiment: […] of MAGL in mouse B16-F10 cells using 7-HRA as substrate preincubated for 60 mins followed by substrate addition measured every 2.5 mins for 2 hrs by fluorescence assay; type: cell-based
Monoglyceride lipase [4] = molecular target: T2, Monoglyceride lipase (Homo sapiens, UniProt Q99685); experiment: Inhibition of recombinant human MAGL using 7-HRA as substrate preincubated for 60 mins followed by substrate addition by fluorescence assay
T2 sequence (Q99685 whole entry): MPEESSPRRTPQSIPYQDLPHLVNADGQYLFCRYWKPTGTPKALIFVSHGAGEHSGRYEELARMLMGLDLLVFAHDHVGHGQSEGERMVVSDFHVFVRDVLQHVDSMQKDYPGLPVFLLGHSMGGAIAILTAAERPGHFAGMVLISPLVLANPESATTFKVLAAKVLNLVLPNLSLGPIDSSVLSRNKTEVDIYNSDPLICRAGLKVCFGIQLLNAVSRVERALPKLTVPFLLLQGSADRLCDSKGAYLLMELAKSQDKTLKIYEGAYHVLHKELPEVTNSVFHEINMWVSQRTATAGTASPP

B16-F10 [5] = experiment: Induction of apoptosis in mouse B16F10 cells assessed as late apoptotic cells at 10 uM after 48 hrs by Annexin V-FITC/propidium iodide staining based flow cytometry (reference value: 7.39%); type: functional
[6] = molecular target: T3, Monoglyceride lipase (Mus musculus) (UniProt O35678); experiment: Inhibition of MAGL in mouse B16-F10 intact cells at 10 uM using 7-HRA as substrate preincubated for 6 hrs followed by substrate addition by fluorescence assay; type: cell-based
T3 sequence (whole entry): T1 sequence (O35678 whole entry)
Summary of the method: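 Intact B16-F10 cells cultured 6 h with compound or DMSO, homogenised 30 min at 4 °C in lysis buffer and spun 1,500 × g 5 min. 1 μg lysate assayed with 10 μM 7-HRA (ex 571/em 588 nm); 5-min values reported; mean ± SEM, n = 3.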

B16-F10 [7] = experiment: Induction of apoptosis in mouse B16F10 cells assessed as early apoptotic cells at 10 uM after 48 hrs by Annexin V-FITC/propidium iodide staining based flow cytometry (reference value: 1.75%); type: functional
B16-F10 [8] = experiment: Induction of apoptosis in mouse B16F10 cells assessed as necrotic cells at 10 uM after 48 hrs by Annexin V-FITC/propidium iodide staining based flow cytometry (reference value: 2.62%); type: functional
[9] = molecular target: T4, Monoglyceride lipase (Homo sapiens) (UniProt Q99685); experiment: Inhibition of recombinant human MAGL assessed as residual activity at 10 uM using 7-HRA as substrate preincubated for 60 mins followed by substrate addition by fluorescence assay relative to control
T4 sequence (whole entry): T2 sequence (Q99685 whole entry)
Summary of the method: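 Recombinant human MAGL (C-terminal His-tagged, E. coli), 25 ng/well, in 50 mM Tris-HCl pH 7.4, 1 mM EDTA, 10% DMSO final. Preincubated with inhibitor or DMSO 60 min at room temperature, then 5 μM 7-HRA (final) added. Resorufin fluorescence (ex 571/em 588 nm) converted via calibration curve. Rates from linear regression, no-enzyme background subtracted, normalised to no-inhibitor control. IC50 taken at 30 min by variable-slope sigmoid fit.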

[10] = molecular target: T5, Fatty-acid amide hydrolase 1 (Homo sapiens) (UniProt O00519); experiment: Inhibition of human FAAH at 10 uM using AAMCA as substrate preincubated for 1 hr followed by substrate addition measured after 30 mins by fluorescence assay relative to control
T5 sequence (whole entry): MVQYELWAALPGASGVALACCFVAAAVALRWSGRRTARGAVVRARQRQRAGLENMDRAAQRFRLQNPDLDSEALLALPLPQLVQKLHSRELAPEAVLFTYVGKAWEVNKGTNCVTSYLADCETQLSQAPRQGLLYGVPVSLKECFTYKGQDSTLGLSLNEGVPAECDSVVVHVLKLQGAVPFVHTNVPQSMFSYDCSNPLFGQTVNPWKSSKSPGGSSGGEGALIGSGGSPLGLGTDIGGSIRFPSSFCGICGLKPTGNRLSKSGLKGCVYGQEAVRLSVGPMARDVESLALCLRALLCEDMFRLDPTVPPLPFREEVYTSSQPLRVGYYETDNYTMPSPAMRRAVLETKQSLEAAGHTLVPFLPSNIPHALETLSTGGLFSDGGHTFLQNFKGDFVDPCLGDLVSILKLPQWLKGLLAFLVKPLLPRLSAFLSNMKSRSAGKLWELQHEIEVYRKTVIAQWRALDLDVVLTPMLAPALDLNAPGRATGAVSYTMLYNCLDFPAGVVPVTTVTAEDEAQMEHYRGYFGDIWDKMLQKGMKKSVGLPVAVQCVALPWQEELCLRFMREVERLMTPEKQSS
Summary of the method: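 Recombinant human FAAH (C-terminal His-tagged, Sf21), 1 U/well, in 50 mM Tris-HCl, 1 mM EDTA, pH 9, preincubated 1 h at room temperature with 10 μM compound (final). AAMCA added to 20 μM final; fluorescence (ex 360/em 460 nm) read every 3 min for 30 min. Rate by linear regression, no-enzyme background subtracted, normalised to no-inhibitor control.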

B16-F10 [11] = experiment: Induction of apoptosis in mouse B16F10 cells assessed as live cells at 10 uM after 48 hrs by Annexin V-FITC/propidium iodide staining based flow cytometry (reference value: 88.04%); type: functional
[12] = molecular target: T4, Monoglyceride lipase (Homo sapiens); experiment: Inhibition of MAGL in human MCF7 cells at 10 uM using 7-HRA as substrate preincubated for 6 hrs followed by substrate addition by fluorescence assay; type: cell-based
Summary of the method: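 MCF7 cells cultured 6 h with 10 μM compound or DMSO, then lysed; MAGL activity measured on total cell lysate using the 7-HRA fluorogenic assay.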

MCF7 [13] = experiment: Induction of apoptosis in human MCF7 cells at 10 uM after 48 hrs by Annexin V-FITC/propidium iodide staining based flow cytometry; type: functional, cell-based
Summary of the method: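 HEK293T (DMEM with 10% FBS) or MCF7 (DMEM/Ham's F-12 1:1, 10% FBS) cells treated 48 h with 10 μM compound or DMSO. Staining with Alexa Fluor 488 annexin V plus 5 μg/ml PI in HEPES/NaCl/CaCl2 binding buffer; 10,000 cells per sample read by flow cytometry; n = 3, mean ± S.E.M.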

MCF7 [14] = experiment: Induction of apoptosis in human MCF7 cells at 20 uM after 48 hrs by Annexin V-FITC/propidium iodide staining based flow cytometry; type: functional, cell-based
Summary of the method: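 MCF7 cells grown in 50% DMEM high glucose / 50% Ham's F-12 with 10% heat-inactivated FBS at 37 °C, 5% CO2, then exposed 48 h to compound or DMSO vehicle. Cells stained with annexin V plus 5 µg/ml PI in HEPES/NaCl/CaCl2 binding buffer. Flow cytometry on 10,000 cells per sample. Apoptotic = AnnV+/PI− plus AnnV+/PI+. n=3, mean ± S.E.M.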

MCF7 [15] = experiment: Induction of apoptosis in human MCF7 cells at 10 nM after 48 hrs by Annexin V-FITC/propidium iodide staining based flow cytometry; type: functional, cell-based

Structure (SMILES): O=C(Nc1cccc(-c2ccccc2)c1)OCCc1ccccc1
- IC50 (Monoglyceride lipase [1]; read-out: IC50): 17.1 µM
- Activity (B16-F10 [2]): inactive

Structure (SMILES): O=C(Nc1cccc(-c2ccccc2)c1)Nc1cccc(-c2ccccc2)c1
- EC50 (Monoglyceride lipase [3]): 5.76 µM

Structure (SMILES): O=C(Nc1cccc(-c2ccc(F)cc2)c1)OCc1ccccc1
- IC50 (Monoglyceride lipase [1]; read-out: IC50): 15.6 µM
- Activity (B16-F10 [2]): inactive

Structure (SMILES): O=C(Nc1cccc(-c2ccc(C(F)(F)F)cc2)c1)OCC1CCCCC1
- IC50 (Monoglyceride lipase [1]; read-out: IC50): 17.4 µM
- Activity (B16-F10 [2]): inactive

Structure (SMILES): O=C(Nc1cccc(-c2ccccc2)c1)OCc1ccco1
- IC50 (Monoglyceride lipase [1]; b16-f10): Nd(Insoluble)
- IC50 (Monoglyceride lipase [4]): Nd(Insoluble)

Structure (SMILES): O=C(Nc1cccc(-c2ccc(C(F)(F)F)cc2)c1)OCc1ccccc1
- IC50 (Monoglyceride lipase [1]; read-out: IC50): 9.41 µM
- Activity (B16-F10 [5]): 22.65%
- inhibition [6]: Active
- Activity (B16-F10 [7]): 9.89%
- Activity (B16-F10 [8]): 2.96%
- Activity (B16-F10 [2]): Active
- Activity [9]: 82%
- inhibition [10]: 15%
- IC50 (Monoglyceride lipase [4]; read-out: IC50): 4.5 µM
- Activity (B16-F10 [11]): 64.51%
- inhibition [12]: Active

Structure (SMILES): CCCCCCCC/C=C\CCCCCCCC(=O)NCC
- Activity (MCF7 [13]): inactive
- inhibition [10]: 99%

Structure (SMILES): O=C(Nc1cccc(-c2ccccc2)c1)OC1CCCCC1
- IC50 (Monoglyceride lipase [1]; read-out: IC50): 19.8 µM
- Activity (B16-F10 [5]): 13.54%
- Activity (B16-F10 [7]): 1.43%
- Activity (B16-F10 [8]): 5.48%
- Activity (B16-F10 [2]): inactive
- Activity [9]: 66%
- IC50 (Monoglyceride lipase [4]; read-out: IC50): 9.1 µM
- Activity (B16-F10 [11]): 79.55%

Structure (SMILES): O=C(Oc1ccc([N+](=O)[O-])cc1)N1CCC(C(O)(c2ccc3c(c2)OCO3)c2ccc3c(c2)OCO3)CC1
- Activity (MCF7 [14]): Active

Structure (SMILES): COc1ccc(-c2ccc(-c3cn(C(=O)N4CCCCC4c4ccccc4)nn3)cc2)cc1 (configuration not stated)
- Activity (MCF7 [15]): inactive

Structure (SMILES): O=C(Nc1cccc(-c2ccc(F)cc2)c1)OCC1CCCCC1
- IC50 (Monoglyceride lipase [1]; read-out: IC50): 26.7 µM
- Activity (B16-F10 [2]): inactive

Structure (SMILES): O=C(Nc1cccc(-c2ccccc2)c1)OCc1ccccc1
- IC50 (Monoglyceride lipase [1]; read-out: IC50): 16.5 µM
- Activity (B16-F10 [2]): inactive
- IC50 (Monoglyceride lipase [4]; read-out: IC50): 11.1 µM
